Data as given in ChEMBL document CHEMBL1649503, “Alkoxyalkyl esters of 9-(s)-(3-hydroxy-2-phosphonomethoxypropyl) adenine are potent and selective inhibitors of hepatitis B virus (HBV) replication in vitro and in HBV transgenic mice in vivo” (Antimicrob Agents Chemother, 2009).

Experiments:
Hepatitis B virus [1] = test: Antiviral activity against HBV harboring RNA polymerase M204I mutant gene infected in human HuH7 cells assessed as decrease in viral transient transfection after 5 days; settings: Huh-7, 5 days
Heart [2] = test: AUC in Swiss-Webster mouse heart assessed per gram of tissue at 10 mg/kg, po after 24 hrs; format: ADME, organism-based; set-up: time < 24 hr, dose 10 mg/kg, route oral; settings: in vivo
Outline: (§1)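 Female Swiss-Webster mice (about 25 g) each got a single 10 mg/kg dose of the 14C-labeled (8-14C) ester (50 mCi/mmol) in 0.7% saline, by oral gavage or ip injection. Blood was taken at 1, 3, 6, 12 and 24 h, and liver, spleen, kidney, lung, heart and brain were excised, washed and weighed. Radioactivity was measured by scintillation counting as µM plasma equivalents or nmol/g tissue, mean of three per time point.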

Kidney [3] = test: Cmax in Swiss-Webster mouse kidney assessed per gram of tissue at 10 mg/kg, po after 24 hrs; format: ADME, organism-based; set-up: dose 10 mg/kg, route oral; settings: in vivo
Outline: as §1

HepG2 [4] = test: Drug metabolism in human HepG2 cells assessed as HPMPA uptake at 10 uM after 48 hrs; format: ADME, cell-based; settings: hepg2, 48 h
[5] = Tmax in Swiss-Webster mouse plasma at 10 mg/kg, po after 24 hrs; format: ADME, organism-based; set-up: dose 10 mg/kg, route oral
Outline: (§2)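 Female Swiss-Webster mice (about 25 g) got one 10 mg/kg dose of the 8-14C-labeled ester (50 mCi/mmol) in 0.7% saline, by oral gavage or intraperitoneal injection. Blood was taken at 1, 3, 6, 12 and 24 h. Liver, spleen, kidney, lung, heart and brain were excised, washed and weighed. Drug plus metabolites were measured by liquid scintillation as µM plasma equivalents or nmol/g tissue. Each time point is the mean of three replicates.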

[6] = Tmax in Swiss-Webster mouse brain at 10 mg/kg, po after 24 hrs; format: ADME, organism-based; set-up: dose 10 mg/kg, route oral
Outline: as §1

Hepatitis B virus [7] = test: Antiviral activity against wild type HBV infected in human HuH7 cells assessed as decrease in viral transient transfection after 5 days; settings: Huh-7, 5 days
Brain [8] = test: Cmax in Swiss-Webster mouse brain assessed per gram of tissue at 10 mg/kg, po after 24 hrs; format: ADME, organism-based; set-up: dose 10 mg/kg, route oral; settings: in vivo
Outline: as §1

Spleen [9] = test: AUC in Swiss-Webster mouse spleen assessed per gram of tissue at 10 mg/kg, po after 24 hrs; format: ADME, organism-based; set-up: time < 24 hr, dose 10 mg/kg, route oral; settings: in vivo
Outline: as §1

HepG2 [10] = test: Drug metabolism in human HepG2 cells assessed as unidentified metabolite uptake at 10 uM after 48 hrs; format: ADME, cell-based; settings: hepg2, 48 h
[11] = Tmax in Swiss-Webster mouse brain at 10 mg/kg, ip after 24 hrs; format: ADME, organism-based; set-up: dose 10 mg/kg, route intraperitoneal
Outline: as §1

Hepatitis B virus [12] = test: Antiviral activity against HBV harboring RNA polymerase L180M mutant gene infected in human HuH7 cells assessed as decrease in viral transient transfection after 5 days; settings: Huh-7, 5 days
HepG2 [13] = test: Drug metabolism in human HepG2 cells assessed as HPMPApp uptake at 10 uM after 48 hrs; format: ADME, cell-based; settings: hepg2, 48 h
HepG2 [14] = test: Drug metabolism in human HepG2 cells assessed as HPMPApp uptake at 10 uM after 24 hrs; format: ADME, cell-based; settings: hepg2, 24 h
Outline: (§3)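 Nearly confluent HepG2 flasks got 14C-labeled drug (final 10 µM, 50 mCi/mmol) for 24 h. Cells were washed with cold PBS, lysed in water by two freeze-thaw cycles and sonication, then extracted with cold TCA (8% final) and centrifuged at 4°C. Supernatant was counted and analyzed by SAX ion-exchange HPLC, with metabolites assigned by retention versus reference standards.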

Spleen [15] = test: Cmax in Swiss-Webster mouse spleen assessed per gram of tissue at 10 mg/kg, po after 24 hrs; format: ADME, organism-based; set-up: dose 10 mg/kg, route oral; settings: in vivo
Outline: as §1

[16] = Cmax in Swiss-Webster mouse plasma assessed per gram of tissue at 10 mg/kg, po after 24 hrs; format: ADME, organism-based; set-up: dose 10 mg/kg, route oral
Outline: as §1

[17] = Tmax in Swiss-Webster mouse liver at 10 mg/kg, ip after 24 hrs; format: ADME, organism-based; set-up: dose 10 mg/kg, route intraperitoneal
Outline: as §1

[18] = Oral bioavailability in Swiss-Webster mouse at 10 mg/kg after 24 hrs; format: ADME, organism-based; settings: in vivo
Outline: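 Same single 10 mg/kg 14C-labeled dose (50 mCi/mmol, 0.7% saline) given to female Swiss-Webster mice orally or ip. Plasma sampled 1–24 h and counted by liquid scintillation. Relative oral bioavailability came from AUCs of drug plus metabolites, computed as printed: […].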

HepG2 [19] = test: Drug metabolism in human HepG2 cells assessed as HPMPAp uptake at 10 uM after 48 hrs; format: ADME, cell-based; settings: hepg2, 48 h
Heart [20] = test: AUC in Swiss-Webster mouse heart assessed per gram of tissue at 10 mg/kg, ip after 24 hrs; format: ADME, organism-based; set-up: time < 24 hr, dose 10 mg/kg, route intraperitoneal; settings: in vivo
Outline: as §1

Brain [21] = test: AUC in Swiss-Webster mouse brain assessed per gram of tissue at 10 mg/kg, po after 24 hrs; format: ADME, organism-based; set-up: time < 24 hr, dose 10 mg/kg, route oral; settings: in vivo
Outline: as §1

Kidney [22] = test: AUC in Swiss-Webster mouse kidney assessed per gram of tissue at 10 mg/kg, po after 24 hrs; format: ADME, organism-based; set-up: time < 24 hr, dose 10 mg/kg, route oral; settings: in vivo
Outline: as §1

[23] = Tmax in Swiss-Webster mouse lung at 10 mg/kg, po after 24 hrs; format: ADME, organism-based; set-up: dose 10 mg/kg, route oral
Outline: as §2

[24] = Tmax in Swiss-Webster mouse heart at 10 mg/kg, po after 24 hrs; format: ADME, organism-based; set-up: dose 10 mg/kg, route oral
Outline: as §1

Kidney [25] = test: Cmax in Swiss-Webster mouse kidney assessed per gram of tissue at 10 mg/kg, ip after 24 hrs; format: ADME, organism-based; set-up: dose 10 mg/kg, route intraperitoneal; settings: in vivo
Outline: as §1

[26] = Tmax in Swiss-Webster mouse kidney at 10 mg/kg, po after 24 hrs; format: ADME, organism-based; set-up: dose 10 mg/kg, route oral
Outline: as §1

[27] = Tmax in Swiss-Webster mouse liver at 10 mg/kg, po after 24 hrs; format: ADME, organism-based; set-up: dose 10 mg/kg, route oral
Outline: as §1

[28] = Tmax in Swiss-Webster mouse lung at 10 mg/kg, ip after 24 hrs; format: ADME, organism-based; set-up: dose 10 mg/kg, route intraperitoneal
Outline: as §2

Hepatitis B virus [29] = test: Antiviral activity against HBV infected in human HepG2(2.2.15) cells assessed as decrease in extracellular viral DNA level after 24 hrs by blot hybridization assay; format: functional, organism-based; settings: HepG2 2.2.15, 24 h
Outline: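 Confluent 2.2.15 cells in RPMI 1640 with 2% FBS got nine consecutive daily doses, with medium replaced daily with drug-containing medium. Six wells per concentration over two replicate plates. Cells were pelleted from the medium, which was kept at 4°C and not frozen. Extracellular HBV DNA was quantified by blot hybridization 24 h after the last dose.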

HepG2 [30] = test: Drug metabolism in human HepG2 cells assessed as HPMPA uptake at 10 uM after 24 hrs; format: ADME, cell-based; settings: hepg2, 24 h
Outline: as §3

Spleen [31] = test: AUC in Swiss-Webster mouse spleen assessed per gram of tissue at 10 mg/kg, ip after 24 hrs; format: ADME, organism-based; set-up: time < 24 hr, dose 10 mg/kg, route intraperitoneal; settings: in vivo
Outline: as §1

Hepatitis B virus [32] = test: Antiviral activity against HBV harboring RNA polymerase L180M/M204V mutant gene infected in human HuH7 cells assessed as decrease in viral transient transfection after 5 days; settings: Huh-7, 5 days
Lung [33] = test: Cmax in Swiss-Webster mouse lung assessed per gram of tissue at 10 mg/kg, ip after 24 hrs; format: ADME, organism-based; set-up: dose 10 mg/kg, route intraperitoneal; settings: in vivo
Outline: as §1

Brain [34] = test: Cmax in Swiss-Webster mouse brain assessed per gram of tissue at 10 mg/kg, ip after 24 hrs; format: ADME, organism-based; set-up: dose 10 mg/kg, route intraperitoneal; settings: in vivo
Outline: as §1

HepG2 [35] = test: Drug metabolism in human HepG2 cells assessed as HPMPAp uptake at 10 uM after 24 hrs; format: ADME, cell-based; settings: hepg2, 24 h
Outline: as §3

Kidney [36] = test: AUC in Swiss-Webster mouse kidney assessed per gram of tissue at 10 mg/kg, ip after 24 hrs; format: ADME, organism-based; set-up: time < 24 hr, dose 10 mg/kg, route intraperitoneal; settings: in vivo
Outline: as §1

Lung [37] = test: Cmax in Swiss-Webster mouse lung assessed per gram of tissue at 10 mg/kg, po after 24 hrs; format: ADME, organism-based; set-up: dose 10 mg/kg, route oral; settings: in vivo
Outline: as §1

## CCCCCCCCCCCCCCCCOCCCOP(=O)(O)CO[C@H](CO)Cn1cnc2c(N)ncnc21
Hepatitis B virus [1]
  EC50: 1200 nM
  EC90: 4000 nM
Heart [2]
  AUC: 2.69 nmol·h/g
Kidney [3]
  Cmax: 5.07 nmol/g
HepG2 [4]
  Drug uptake: 393 pmol
[5]
  Tmax: 1 h
[6]
  Tmax: 3 h
Hepatitis B virus [7]
  EC50: 800 nM
  EC90: 3000 nM
Brain [8]
  Cmax: 0.07 nmol/g
Spleen [9]
  AUC: 3.9 nmol·h/g
HepG2 [10]
  Drug uptake: 402 pmol
[11]
  Tmax: 1 h
Hepatitis B virus [12]
  EC50: 1000 nM
  EC90: 3500 nM
HepG2 [13]
  Drug uptake: 444 pmol
HepG2 [14]
  Drug uptake: 888 pmol
Spleen [15]
  Cmax: 0.22 nmol/g
[16]
  Cmax: 1110 nM
[17]
  Tmax: 1 h
[18]
  bioavailability: 64%
HepG2 [19]
  Drug uptake: 344 pmol
Heart [20]
  AUC: 3.8 nmol·h/g
Brain [21]
  AUC: 0.68 nmol·h/g
Kidney [22]
  AUC: 68.8 nmol·h/g
[23]
  Tmax: 3 h
[24]
  Tmax: 1 h
Kidney [25]
  Cmax: 22.9 nmol/g
[26]
  Tmax: 3 h
[27]
  Tmax: 3 h
[28]
  Tmax: 1 h
Hepatitis B virus [29]
  EC50: 188 nM
  EC90: 616 nM
HepG2 [30]
  Drug uptake: 1007 pmol
Spleen [31]
  AUC: 16.3 nmol·h/g
Hepatitis B virus [32]
  EC50: 700 nM
  EC90: 2800 nM
Lung [33]
  Cmax: 2.84 nmol/g
Brain [34]
  Cmax: 0.16 nmol/g
HepG2 [35]
  Drug uptake: 255 pmol
Kidney [36]
  AUC: 195.7 nmol·h/g
Lung [37]
  Cmax: 2.89 nmol/g
